Assay results pooled from the literature.
Compare with care: the assays were run in different laboratories.
Target: Receptor tyrosine-protein kinase erbB-3 (ERBB3, Homo sapiens, UniProt P21860)

SMILES	assay	conditions	remaining binding
C=CC(=O)N1CCC(C(=O)NCC(=O)N2CCN(c3nc(-c4cnc(N)nc4C(F)F)nc(N4CCOCC4)n3)CC2)CC1	binding, competition with immobilised ligand	1 µM	84%
O=C(c1ccc(Nc2ncc(Cl)c(-c3cc4ccccc4s3)n2)cc1)N1CCC(N2CCCC2)CC1	binding, competition with immobilised ligand	1 µM	81%
Nc1ncc2c(n1)-c1c([nH]c3ccc(C#CC4CC4)cc13)CCCC2	binding, competition with immobilised ligand	1 µM	100%
N[C@@H]1CCN(c2nccc(-c3cnn4ncccc34)n2)C1	binding	1 µM	100%
CC(=O)N1CCC(c2ccc(C(=O)NC(=N)N)cc2C(F)(F)F)CC1	cell-free assay, competition with immobilised ligand	1 µM	98%
Cc1cnc(Nc2ccc(C(=O)N3CCC(N4CCCC4)CC3)cc2)nc1-c1cc2ccccc2s1	binding, competition with immobilised ligand	1 µM	89%
CCCOc1ccc([C@H]2[C@H](C(=O)O)[C@@H](c3ccc4c(c3)OCO4)CN2CC(=O)Nc2c(CC)cccc2CC)cc1	cell-free assay, competition with immobilised ligand	1 µM	78%
CCN1CCN(Cc2ccc(C(=O)Nc3ccc(C)c(Oc4ccc5c(c4)CC(=O)N5)c3)cc2C(F)(F)F)CC1	binding, competition with immobilised ligand	1 µM	100%
CC(C)(O)c1cncc(-c2nc3ccc(F)cc3n2C2CC2)c1	cell-free assay, competition with immobilised ligand	1 µM	80%
C[C@@H]1CCN(c2nccc(-c3cnn4ncccc34)n2)C1	binding	1 µM	100%
C[C@H](NC(=O)c1cnc2n1[C@](C)(Cc1ccc(C#N)cc1)C(=O)N2c1cc(Cl)c(F)c(Cl)c1)C(=O)NC1(c2ccccn2)CC1	cell-free assay, competition with immobilised ligand	1 µM	100%
CN(C)c1ncc(F)c(-c2cnn3ncccc23)n1	binding	1 µM	100%
COc1ccc2c(c1)O[C@H](c1ccc(OC)c(OC)c1)C[C@@H]2NC(=O)C1(c2ccc3c(c2)OC(F)(F)O3)CC1	cell-free assay, competition with immobilised ligand	1 µM	92%
O=C(NCC1CCOCC1)c1n[nH]cc1NC(=O)c1c(F)cccc1F	binding, competition with immobilised ligand	1 µM	73%
O=C(NCc1ncc(C(F)(F)F)cc1Cl)c1ccc2c(c1)C1(CCS(=O)(=O)CC1)[C@H](C1CC1)N2S(=O)(=O)c1ccc(F)cc1	cell-free assay, competition with immobilised ligand	1 µM	100%
Cc1cnn2ncc(-c3ccnc(N(C)C)n3)c2c1	binding	1 µM	100%
COc1ncc2cc3ccccc3nc2c1C#N	cell-free assay, competition with immobilised ligand	5 µM	76%
O=C(NCCCN1CCOCC1)c1ccc(Nc2ncc(Cl)c(-c3ccc(Cl)s3)n2)cc1	binding, competition with immobilised ligand	1 µM	91%
CC1CCCN1c1nccc(-c2cnn3ncccc23)n1 (stereo not shown)	binding	1 µM	100%
O=C1CCc2cc(Nc3cc(OC4CCOCC4)c([N+](=O)[O-])cc3Cl)ccc2N1	cell-free assay, competition with immobilised ligand	1 µM	98%
COc1cnc(Nc2cccc(S(N)(=O)=O)c2)nc1N1CCN(c2ccccc2)CC1	binding, competition with immobilised ligand	1 µM	88%
c1cnn2ncc(-c3ccnc(N4CCC45COC5)n3)c2c1	binding	1 µM	86%
